Assay results published in PMC8570090 (Bioorganic & medicinal chemistry letters, 2020).

How the values were obtained:
[1] = tested on: human lung carcinoma A549; experiment: In vitro antiproliferative assay; assay type: cell-based; conditions: Fig. 5
Outline: (§1)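 Cells seeded at 50,000 per well in DMEM with 5% FBS. Exposed for 4 days to test compound at 6 concentrations, with DMSO vehicle and a reference compound as positive control. Cell numbers counted on a Coulter counter. Survival ratio is treated over vehicle cell number. IC50 taken from dose-response curves. Run in triplicate, mean ± SD.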

[2] = tested on: human breast adenocarcinoma MDA-MB-231; experiment: In vitro antiproliferative assay; assay type: cell-based; conditions: Fig. 5
Outline: as §1

[3] = tested on: human cervical cancer HeLa; experiment: In vitro antiproliferative assay; assay type: cell-based; conditions: Fig. 5
Outline: as §1

[4] = tested on: human prostate carcinoma 22Rv1; experiment: In vitro antiproliferative assay; assay type: cell-based; conditions: Fig. 5
Outline: as §1

Stability of PI-103BE = assay type: in vitro ADME; conditions: species found after treatment with PI-103BE (9); for Fraction in culture medium: all time points
[5] = Single dose pharmacokinetics in mice, intraperitoneal injection; assay type: in vivo
[6] = Single dose pharmacokinetics in mice, oral gavage; assay type: in vivo; conditions: single oral dose 10 mg/kg
Outline: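 Female ovariectomized Nu/Nu mice, 4–6 weeks old (n = 5), received a single 10 mg/kg dose by gavage in 5% DMSO/40% PEG 400/55% saline. Orbital-sinus blood was drawn at 0.5, 1, 3, 8 and 24 h, with one sampling per group, into EDTA. Plasma was separated at 4 °C and frozen at −80 °C. Drug and metabolites were quantified by C18 UHPLC–MS (formic acid water/acetonitrile gradient).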

[7] = tested on: panel of cancer cell lines; experiment: In vitro antiproliferative activity, panel of six cancer cell lines; assay type: cell-based, human; conditions: IC50 ratio across A549, MDA-MB-231, HeLa, 22Rv1, PC-3, SKOV-3
Outline: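 Cells plated at 50,000 per well in DMEM with 5% FBS and exposed for 4 days to test compound at 6 doses. DMSO served as vehicle control and the parent inhibitor as positive control. Cells were counted on a Coulter counter. Survival ratio is treated over vehicle cell number, and IC50 is taken from dose-response curves. Run in triplicate, mean ± SD.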

Row | Fraction of total drug content in cell culture media (Stability of PI-103BE; 0.5 h) [%] | Fraction of total drug content in cell culture media (Stability of PI-103BE; 3 h) [%] | Fraction of total drug content in cell culture media (Stability of PI-103BE; 8 h) [%] | Fraction of total drug content in cell culture media (Stability of PI-103BE; 24 h) [%] | Fraction in culture medium (Stability of PI-103BE) [%] | Fraction of total drug content in cell culture media (Stability of PI-103BE; 1 h) [%] | Peak plasma concentration of PI-103, times lower than after i.p. PI-103BE ([5]; 10 mg/kg IP, 7-treated vs PI-103BE-treated) [times] | Oral bioavailability [6] | Concentration in cell culture media (Stability of PI-103BE; 3 h) [nM] | Concentration in cell culture media (Stability of PI-103BE; 8 h) [nM] | Concentration in cell culture media (Stability of PI-103BE; 24 h) [nM] | PI-103BE in plasma ([5]; 10 mg/kg IP of labelled compound, analyte PI-103BE) | Structure (SMILES) | Antiproliferative activity [1] | Antiproliferative activity [2] | Antiproliferative activity [3] | Antiproliferative activity [4] | Times less potent than PI-103 (7) [7]
1 | 97.95 | 96.70 | 96.73 | 96.19 | > 95 | – | – | – | – | – | – | – | OB(O)c1cccc(-c2nc(N3CCOCC3)c3oc4ncccc4c3n2)c1 [PI-103BA (10), (3-(4-Morpholinopyrido[3′,2′:4,5]furo[3,2-d]pyrimidin-2-yl)phenyl)boronic acid] | dose dependent antiproliferative activities | dose dependent antiproliferative activities | dose dependent antiproliferative activities | dose dependent antiproliferative activities | –
2 | 2.02 | 3.30 | 3.27 | 3.81 | < 4 | 2.52 | 10 | no oral bioavailability | – | – | – | – | Oc1cccc(-c2nc(N3CCOCC3)c3oc4ncccc4c3n2)c1 [PI-103 (7), 3-(4-Morpholinopyrido[3′,2′:4,5]furo[3,2-d]pyrimidin-2-yl)phenol, reference compound] | – | – | – | – | –
3 | 1.61 | 0 | 0 | 0 | – | 0.32 | – | – | 0 | 0 | 0 | no PI-103BE was detected in plasma | CC1(C)OB(c2cccc(-c3nc(N4CCOCC4)c4oc5ncccc5c4n3)c2)OC1(C)C [PI-103BE (9), 4-Morpholino-2-(3-(4,4,5,5-tetramethyl-1,3,2-dioxaborolan-2-yl)phenyl)pyrido[3′,2′:4,5] furo[3,2-d]pyrimidine] | – | – | – | – | 3 ~ 24 times
